Source: PubChem (several laboratories)
MEKK3 PB1 HTS = MEKK3-MEK5 PB1 interaction, increase or decrease. Q99759. bead-based flow cytometry, Alexa488-MEK5 binding to MEKK3; actives lie on both sides; 0 = blocked by unlabeled MEK5, 100 = vehicle. binding response (% of control), % at 10 µM. 290,000 tested, 1.4% active;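 active means binding response more than 3 SD above or below the average of its plate-row segment, actives on both sides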;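 further: Alexa488 bead fluorescence after subtracting the streptavidin-only scavenger bead signal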
T cell modulator = T cell immune modulation candidate; 2C CD8+ T cell-vesicle binding, flow cytometry; hits give low values; response (vesicle binding), % at 7 µM; 330,000 tested, 0.068% active;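 active means response, share of CD8 T cells binding vesicles, and their 90th percentile fluorescence all below set limits, cut at about 80% in these data, passing the limit was not always enough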;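 further: values below 100% mean blocked vesicle binding to the CD8+ T cells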
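Incubation: binding step 1.5 h, 37 °C, antibody labelling 20 min, ice; system: murine 2C transgenic CD8+ T lymphocytes; technique: cytometric PE anti-B7-1 and Alexa647 anti-CD8 signals after 1% paraformaldehyde fixation; also added: QL9-charged Drosophila Ld/ICAM-1/B7-1 vesicles; control set: naked versus QL9-loaded vesicles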
UCH37 inh = human UCH37 deubiquitinating enzyme inhibition; Q9Y5K5; 330,000 tested, 0.33% active; AID 588478; purified proteasome/UCH37, Ub-AMC cleavage fluorescence; inhibition, % (test concentration not listed);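 active means mean inhibition over replicate wells above about 20%, limit read from the data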
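assay system = human UCH37 enzyme supplied as purified proteasome complex | amount = proteasome at 0.15 nM in the dispensed enzyme solution | schedule = 30 min compound-proteasome preincubation then 25 min substrate reaction, room temperature | measured by = fluorescence, ex 355 nm, em 460 nm | benchmarks = no-proteasome wells (full inhibition) and compound-free wells (no inhibition)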
Rce1 inh = yeast Ras-converting enzyme inhibition; calls only; yeast membranes, quenched prenylated peptide cleavage fluorescence; AID 2563; 290,000 tested, 0.27% active;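 active means fall in fluorescence gain of 50% or more versus controls, with final raw signal at or below 3038400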
Target sequence (Q03530 whole entry, looked up): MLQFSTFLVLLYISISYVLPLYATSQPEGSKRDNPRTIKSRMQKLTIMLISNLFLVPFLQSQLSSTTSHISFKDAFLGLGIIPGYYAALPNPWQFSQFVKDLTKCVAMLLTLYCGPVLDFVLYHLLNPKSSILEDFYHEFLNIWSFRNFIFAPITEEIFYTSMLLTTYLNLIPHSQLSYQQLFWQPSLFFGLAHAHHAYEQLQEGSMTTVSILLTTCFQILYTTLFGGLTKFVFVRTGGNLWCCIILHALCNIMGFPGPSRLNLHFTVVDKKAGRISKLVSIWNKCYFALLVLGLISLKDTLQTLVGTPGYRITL
MEKK2 WT-MEK5 = raises or lowers MEK5 binding to wildtype human MEKK2 PB1 domain; binding response (% of control), % at 10 µM; bead flow cytometry, Alexa488-MEK5 binding to MEKK2 WT; actives lie on both sides; AID 1531; 290,000 tested, 1.1% active; in the data active means binding response below about 67% or above about 130%
MEKK2 mut-MEK5 = signal of MEK5 binding to mutant human MEKK2 PB1 domain. bead flow cytometry, Alexa488-MEK5 binding to MEKK2 mutant. percent response, % at 10 µM. AID 1530. 290,000 tested, 0.35% active; in the data active means percent response above about 24%, passing the limit was not always enough
MEKK2wt confirm = raises or lowers MEK5 binding to wildtype human MEKK2, retest; shares compounds with MEKK3 PB1 HTS; binding response (% of control), % at 10 µM; bead flow cytometry, Alexa488-MEK5 binding to MEKK2 WT; actives lie on both sides; 5,900 tested, 2.4% active; in the data active means binding response below about 16% or above about 210%; inactive means in between
MEKK2mut-MEK5 = signal of MEK5 binding to mutant human MEKK2, retest; bead flow cytometry, Alexa488-MEK5 binding to MEKK2 mutant; AID 1893; 5,900 tested, 2% active; shares compounds with MEKK3 PB1 HTS; percent response, % at 10 µM; in the data active means percent response mostly above about 71%, no sharp cut-off; inactive means mostly below about 38%;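 further: higher means compound restores mutant binding toward wildtype level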
MEKK3-MEK5 inh = confirmation of inhibitors of MEK5 binding to human MEKK3. 5,900 tested, 1.8% active. shares compounds with MEKK3 PB1 HTS. bead flow cytometry, Alexa488-MEK5 binding to MEKK3; hits give low values. binding response (% of control), % at 10 µM;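 active means binding response below 72% of control, or above a set upper limit, though filed actives all read lower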
Large screens that a line does not name were inactive (follow-up assays come after a bar, where shown); [ ] = remark or other dose. Most compounds without a hit are left out; they make up all but 2.5% or so of the library.

Cn1c(SCc2nc3ccccc3n2CCO)nc2ccccc21	MEKK3 PB1 HTS 125 (no result: Rce1 inh) | MEKK2wt confirm inactive | MEKK2mut-MEK5 inactive | MEKK3-MEK5 inh inactive
O=C(NC1CCCC1)c1cc2nc(-c3ccccc3)cc(-c3ccccc3)n2n1	none
CCOC(=O)C(=NC1CCS(=O)(=O)C1)NNc1cc(Cl)ccc1Cl (stereo not given)	none
COc1ccc(-n2cc(-c3ccccc3)[nH]c2=S)cc1	MEKK3 PB1 HTS 130.0 | MEKK2wt confirm inactive | MEKK2mut-MEK5 inactive | MEKK3-MEK5 inh inactive
CCOC(=O)c1ccc(NC(=S)Nc2ccc(C)cc2)cc1	none
CC(C)CN(C(=O)COC(=O)C12CC3CC(CC(O)(C3)C1)C2)C1CCS(=O)(=O)C1 (stereo not given)	MEKK3 PB1 HTS 0.0[inhibitor], MEKK2 WT-MEK5 0.0[inhibitor] | MEKK2wt confirm inactive | MEKK2mut-MEK5 inactive | MEKK3-MEK5 inh inactive
O=C(CN1CCN(C(=O)c2cccs2)CC1)Nc1ccc(Br)cc1	none
CN(C)c1ccc(C=NN(Cc2ccccc2)c2ccccc2)cc1	none (no result: MEKK3 PB1 HTS, T cell modulator, Rce1 inh, MEKK2 WT-MEK5, MEKK2 mut-MEK5)
CCCCC(CC)Cn1c(O)c(/C=C2\C=NN=C2c2ccccc2)sc1=S (stereo not given)	MEKK3 PB1 HTS 136.0 | MEKK2wt confirm inactive | MEKK2mut-MEK5 inactive | MEKK3-MEK5 inh inactive
O=C(NNC(=O)C1CC2CCC1C2)c1sc2ccccc2c1Cl (stereo not given)	MEKK3 PB1 HTS 149.0 | MEKK2wt confirm inactive | MEKK2mut-MEK5 inactive | MEKK3-MEK5 inh inactive
O=C(NN=Cc1cc(Cl)cc([N+](=O)[O-])c1O)c1ccccc1NS(=O)(=O)c1cccs1	none (no result: MEKK3 PB1 HTS, T cell modulator, Rce1 inh, MEKK2 WT-MEK5, MEKK2 mut-MEK5)
CCOC(=O)C1=C(NC(=S)NC(=O)c2ccccc2)c2ccccc2CC1(C)CC (stereo not given)	MEKK2 WT-MEK5 30[inhibitor] | MEKK2wt confirm inactive | MEKK2mut-MEK5 inactive | MEKK3-MEK5 inh inactive
Cc1ccc(C(=O)CC(C(=O)O)n2cncn2)cc1 (stereo not given)	none (no result: T cell modulator)
COC(=O)c1nn(-c2ccccc2)c(Cl)c1C=NOCc1ccc(Cl)cc1Cl	none (no result: MEKK3 PB1 HTS, T cell modulator, Rce1 inh, MEKK2 WT-MEK5, MEKK2 mut-MEK5)
CC(Sc1nnc(Cc2ccc3c(c2)OCO3)o1)C(N)=O (stereo not given)	MEKK3 PB1 HTS 133 | MEKK2wt confirm inactive | MEKK2mut-MEK5 inactive | MEKK3-MEK5 inh inactive
CC(=O)Nc1ccc(S(=O)(=O)Oc2ccc(C=NNC(=O)c3ccc(Cl)cc3)cc2)cc1	none (no result: MEKK3 PB1 HTS, T cell modulator, Rce1 inh, MEKK2 WT-MEK5, MEKK2 mut-MEK5)
Cc1cccc(C)c1OCCN1CCCC1	none
COc1ccc(-c2coc3cc(O)cc(O)c3c2=O)cc1OC	MEKK3 PB1 HTS 132.0 | MEKK2wt confirm inactive | MEKK2mut-MEK5 inactive | MEKK3-MEK5 inh inactive
O=C(CC(=O)NN=Cc1ccccc1)NCCc1ccccc1	none (no result: MEKK3 PB1 HTS, T cell modulator, Rce1 inh, MEKK2 WT-MEK5, MEKK2 mut-MEK5)
CC(C)Oc1ccc(CNC(=O)CC(c2ccccc2)c2cc(Cl)ccc2O)cc1 (stereo not given)	none
CCOc1ccccc1CN1CCNC(=O)C1CC(=O)NCCC1=CCCCC1 (stereo not given)	MEKK2 mut-MEK5 24 | MEKK2wt confirm inactive | MEKK2mut-MEK5 inactive | MEKK3-MEK5 inh inactive
COc1ccc(NS(=O)(=O)c2ccc(NC(=S)NC(=O)c3cccnc3)cc2)nn1	none
CCN(CC)c1nc2ccccc2c(N)c1-c1ccccc1	MEKK2 mut-MEK5 26 | MEKK2wt confirm inactive | MEKK2mut-MEK5 inactive | MEKK3-MEK5 inh inactive
CCOc1ccc(/C=C/c2nc(C#N)c(NCCCN(C)C)o2)cc1	MEKK2 WT-MEK5 140.0, MEKK2 mut-MEK5 26.0 | MEKK2wt confirm inactive | MEKK2mut-MEK5 inactive | MEKK3-MEK5 inh inactive
CC(/C=C/c1ccccc1)=NNC(=O)c1cc(C)nc2ccccc12	none (no result: MEKK3 PB1 HTS, T cell modulator, Rce1 inh, MEKK2 WT-MEK5, MEKK2 mut-MEK5)
CCCCN(CCCC)S(=O)(=O)c1ccc(NC(=O)Cc2cccs2)cc1	MEKK2 WT-MEK5 143.0 | MEKK2wt confirm inactive | MEKK2mut-MEK5 inactive | MEKK3-MEK5 inh inactive
Cc1ccc(C(=O)ON=C(N)c2cccc([N+](=O)[O-])c2)cc1	none (no result: MEKK3 PB1 HTS, T cell modulator, Rce1 inh, MEKK2 WT-MEK5, MEKK2 mut-MEK5)
